Data from ChEMBL document CHEMBL3352339, “Implications of N-capped urea/thiourea and C-capped 3-(1-piperazinyl)-1,2-benzisothiazole with bridging Gly-Val/Phe-Gly-Val-Pro as therapeutic targets” (Eur J Med Chem, 2014).
pIC50: −log10 of the molar value. In brackets after ≈: the same amount, converted by molar mass. Starred links: 1 amine or outer side, 2 acyl side, 3 side chain; linkers in the order of their positions; H or OH if unused. Residues, ends and D or L forms follow the SMILES beside them. *: point of attachment. Thiocarbamoyl(N-2-FPh) = Fc1ccccc1NC(=S)*; X1 = c1ccc2c(N3CCN(*)CC3)nsc2c1; NH(4-F-phenyl) = Fc1ccc(N*)cc1; NH(2-F-phenyl) = Fc1ccccc1N*; X2 = Fc1ccc(NC(=S)*)cc1; Boc = CC(C)(C)OC(=O)*; CO = O=C([*:1])[*:2]

Key:
Escherichia coli [1] = test: Antibacterial activity against Escherichia coli at 50 ug/mL incubated for 24 hrs by agar well diffusion method; type: functional; settings: read-out: IZ
In short: (§1)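 Agar well diffusion against the bacterial isolate, with streptomycin as the reference drug. Read-out is the average diameter (mm) of the growth-inhibition zone around the well.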

[2] = Inhibition of sheep stomach parietal cells gastric H+/K+-ATPase activity assessed as reduction in inorganic phosphorus production by Fiske Subbarow's method; type: tissue-based, Ovis aries; settings: for pIC50: read-out: IC50
In short: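 Inhibition of purified H+/K+-ATPase, with omeprazole as the reference. IC50 is the mean of triplicate runs.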

Klebsiella pneumoniae [3] = test: Antibacterial activity against Klebsiella pneumoniae at 50 ug/mL incubated for 24 hrs by agar well diffusion method; type: functional; settings: read-out: IZ; in short: as §1
Xanthomonas oryzae [4] = test: Antibacterial activity against Xanthomonas oryzae at 50 ug/mL incubated for 24 hrs by agar well diffusion method; type: functional; settings: read-out: IZ
Aspergillus niger [5] = test: Antifungal activity against Aspergillus niger at 50 ug/mL incubated for 3 days by agar well diffusion method; type: functional; settings: 72 h, read-out: IZ
In short: (§2)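 Fungal growth inhibition measured by agar well diffusion, with bavistin as the reference. Records the mean inhibition-zone diameter (mm) around each well.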

Staphylococcus [6] = test: Antibacterial activity against Coagulase positive Staphylococcus at 50 ug/mL incubated for 24 hrs by agar well diffusion method; type: functional; settings: read-out: IZ; in short: as §1
Aspergillus flavus [7] = test: Antifungal activity against Aspergillus flavus at 50 ug/mL incubated for 3 days by agar well diffusion method; type: functional; settings: 72 h, read-out: IZ; in short: as §2
[8] = Antiglycation activity using bovine serum albumin incubated at 37 degC for 7 days by spectrofluorimetry; type: physicochemical
In short: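 Glycation of bovine serum albumin, with rutin as the reference standard. IC50 values are averages of triplicate runs.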

Urease = Urease (Canavalia ensiformis, UniProt P07374); test: Inhibition of jack bean urease assessed as reduction in ammonia production incubated at 30 degC for 15 mins by indophenol method
Sequence of Urease (P07374 whole entry): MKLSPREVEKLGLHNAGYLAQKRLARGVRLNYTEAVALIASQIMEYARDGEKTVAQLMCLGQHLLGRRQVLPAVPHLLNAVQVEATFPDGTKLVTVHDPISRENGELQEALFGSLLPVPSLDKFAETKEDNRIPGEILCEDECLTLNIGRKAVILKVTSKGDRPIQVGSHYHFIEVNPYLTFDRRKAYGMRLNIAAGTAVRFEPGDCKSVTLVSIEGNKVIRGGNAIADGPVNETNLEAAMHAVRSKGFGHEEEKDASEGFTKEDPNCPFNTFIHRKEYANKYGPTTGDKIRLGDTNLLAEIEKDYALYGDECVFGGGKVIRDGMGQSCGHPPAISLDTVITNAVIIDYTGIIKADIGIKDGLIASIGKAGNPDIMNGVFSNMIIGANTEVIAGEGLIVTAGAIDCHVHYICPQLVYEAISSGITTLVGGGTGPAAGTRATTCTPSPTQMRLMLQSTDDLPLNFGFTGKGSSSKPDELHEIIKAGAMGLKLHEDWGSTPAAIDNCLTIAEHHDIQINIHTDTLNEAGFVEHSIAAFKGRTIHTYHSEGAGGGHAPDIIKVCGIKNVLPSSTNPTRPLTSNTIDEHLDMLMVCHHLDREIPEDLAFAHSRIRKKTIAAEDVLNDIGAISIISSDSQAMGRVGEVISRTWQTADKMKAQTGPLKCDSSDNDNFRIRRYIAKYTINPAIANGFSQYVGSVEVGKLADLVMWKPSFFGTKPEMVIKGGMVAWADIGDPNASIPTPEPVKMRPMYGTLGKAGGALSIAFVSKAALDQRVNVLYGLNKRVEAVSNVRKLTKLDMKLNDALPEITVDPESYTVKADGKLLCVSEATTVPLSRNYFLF
In short: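 Inhibition of jack bean urease, with thiourea as the reference standard. IC50 values are the average of triplicate runs.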

Fusarium verticillioides [9] = test: Antifungal activity against Fusarium moniliforme at 50 ug/mL incubated for 3 days by agar well diffusion method; type: functional; settings: 72 h, read-out: IZ; in short: as §2
Fusarium oxysporum [10] = test: Antifungal activity against Fusarium oxysporum at 50 ug/mL incubated for 3 days by agar well diffusion method; type: functional; settings: 72 h, read-out: IZ; in short: as §2
Aspergillus flavus [11] = test: Antifungal activity against Aspergillus flavus incubated for 48 to 72 hrs by agar microdilution method; type: functional
In short: (§3)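 MIC by microdilution against the fungal strain, limited to compounds showing significant zones in the diffusion assay. Bavistin was used as the reference.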

Xanthomonas oryzae [12] = test: Antibacterial activity against Xanthomonas oryzae incubated for 24 hrs by agar microdilution method; type: functional
Fusarium oxysporum [13] = test: Antifungal activity against Fusarium oxysporum incubated for 48 to 72 hrs by agar microdilution method; type: functional; in short: as §3
Escherichia coli [14] = test: Antibacterial activity against Escherichia coli incubated for 24 hrs by agar microdilution method; type: functional
Staphylococcus [15] = test: Antibacterial activity against Coagulase positive Staphylococcus incubated for 24 hrs by agar microdilution method; type: functional
Fusarium verticillioides [16] = test: Antifungal activity against Fusarium moniliforme incubated for 48 to 72 hrs by agar microdilution method; type: functional; in short: as §3
Aspergillus niger [17] = test: Antifungal activity against Aspergillus niger incubated for 48 to 72 hrs by agar microdilution method; type: functional; in short: as §3
Klebsiella pneumoniae [18] = test: Antibacterial activity against Klebsiella pneumoniae incubated for 24 hrs by agar microdilution method; type: functional

SMILES | zone of inhibition at 50 µg/mL (Escherichia coli [1]) | IC50 [2] | zone of inhibition at 50 µg/mL (Klebsiella pneumoniae [3]) | zone of inhibition at 50 µg/mL (Xanthomonas oryzae [4]) | zone of inhibition at 50 µg/mL (Aspergillus niger [5]) | zone of inhibition at 50 µg/mL (Staphylococcus [6]) | zone of inhibition at 50 µg/mL (Aspergillus flavus [7]) | pIC50 [8] | pIC50 (Urease) | zone of inhibition at 50 µg/mL (Fusarium verticillioides [9]) | zone of inhibition at 50 µg/mL (Fusarium oxysporum [10]) | MIC (Aspergillus flavus [11]) | MIC (Xanthomonas oryzae [12]) | MIC (Fusarium oxysporum [13]) | MIC (Escherichia coli [14]) | pIC50 [2] | MIC (Staphylococcus [15]) | MIC (Fusarium verticillioides [16]) | MIC (Aspergillus niger [17]) | MIC (Klebsiella pneumoniae [18])
CC(C)[C@H](NC(=O)CNC(=O)OC(C)(C)C)C(=O)NCC(=O)N[C@H](C(=O)N1CCC[C@H]1C(=O)N1CCN(c2nsc3ccccc23)CC1)C(C)C (Boc-GVGVP-X1) | 6 mm | Not Active | 40.3 mm | 4 mm | 5 mm | 5 mm | 4 mm | 3.60 | 3.53 | 5 mm | 6 mm | – | – | – | – | – | – | – | – | –
CC(C)[C@H](NC(=O)CNC(=O)[C@H](Cc1ccccc1)NC(=O)CNC(=S)Nc1ccc(F)cc1)C(=O)N1CCC[C@H]1C(=O)N1CCN(c2nsc3ccccc23)CC1 (X2-GFGVP-X1) | 35 mm | – | – | 34 mm | 35 mm | 35 mm | 36 mm | 4.38 | 4.48 | 36 mm | 35 mm | 10.2 mg/L (≈ 12.3 µM) | 7.5 µg | 11 mg/L (≈ 13.3 µM) | 9 mg/L (≈ 10.8 µM) | 4.14 | 9 mg/L (≈ 10.8 µM) | 9.75 mg/L (≈ 11.7 µM) | 9.75 mg/L (≈ 11.7 µM) | 8.5 mg/L (≈ 10.2 µM)
CC(C)[C@H](NC(=O)CNC(=S)Nc1ccc(F)cc1)C(=O)NCC(=O)N[C@H](C(=O)N1CCC[C@H]1C(=O)N1CCN(c2nsc3ccccc23)CC1)C(C)C (X2-GVGVP-X1) | 32 mm | – | – | 29 mm | 35 mm | 31 mm | 34 mm | 4.47 | 4.46 | 35 mm | 35 mm | 12.8 mg/L (≈ 16.3 µM) | 9.5 µg | 13.2 mg/L (≈ 16.9 µM) | 10.2 mg/L (≈ 13.1 µM) | 4.12 | 10.8 mg/L (≈ 13.7 µM) | 11 mg/L (≈ 14.1 µM) | 10.5 mg/L (≈ 13.4 µM) | 10 mg/L (≈ 12.8 µM)
CC(C)[C@H](NC(=O)CNC(=O)[C@H](Cc1ccccc1)NC(=O)CNC(=O)Nc1ccccc1F)C(=O)N1CCC[C@H]1C(=O)N1CCN(c2nsc3ccccc23)CC1 ({NH(2-F-phenyl)-CO}-GFGVP-X1) | 30 mm | – | – | 28 mm | 29 mm | 29 mm | 28 mm | 4.28 | 4.39 | 26 mm | 29 mm | 14.2 mg/L (≈ 17.5 µM) | – | 14 mg/L (≈ 17.2 µM) | 12.8 mg/L (≈ 15.7 µM) | 3.96 | 12.2 mg/L (≈ 15 µM) | 10 mg/L (≈ 12.3 µM) | 14 mg/L (≈ 17.2 µM) | 12.2 mg/L (≈ 15 µM)
CC(C)[C@H](NC(=O)CNC(=O)Nc1ccccc1F)C(=O)NCC(=O)N[C@H](C(=O)N1CCC[C@H]1C(=O)N1CCN(c2nsc3ccccc23)CC1)C(C)C ({NH(2-F-phenyl)-CO}-GVGVP-X1) | 25 mm | – | – | 23 mm | 25 mm | 25 mm | 24 mm | 4.27 | 4.38 | 26 mm | 22 mm | 17.8 mg/L (≈ 23.2 µM) | – | 16.8 mg/L (≈ 21.9 µM) | 15.8 mg/L (≈ 20.6 µM) | 4.00 | 16.8 mg/L (≈ 21.9 µM) | 15.5 mg/L (≈ 20.2 µM) | 16.8 mg/L (≈ 21.9 µM) | 17 mg/L (≈ 22.2 µM)
CC(C)[C@H](NC(=O)CNC(=O)[C@H](Cc1ccccc1)NC(=O)CNC(=O)Nc1ccc(F)cc1)C(=O)N1CCC[C@H]1C(=O)N1CCN(c2nsc3ccccc23)CC1 ({NH(4-F-phenyl)-CO}-GFGVP-X1) | 33 mm | – | – | 31 mm | 30 mm | 32 mm | 31 mm | 4.36 | 4.46 | 31 mm | 32 mm | 11 mg/L (≈ 13.5 µM) | 8.75 µg | 12.2 mg/L (≈ 15 µM) | 11 mg/L (≈ 13.5 µM) | 4.10 | 11.2 mg/L (≈ 13.8 µM) | 11 mg/L (≈ 13.5 µM) | 10.5 mg/L (≈ 12.9 µM) | 9.25 mg/L (≈ 11.4 µM)
CC(C)[C@H](NC(=O)CNC(=O)Nc1ccc(F)cc1)C(=O)NCC(=O)N[C@H](C(=O)N1CCC[C@H]1C(=O)N1CCN(c2nsc3ccccc23)CC1)C(C)C ({NH(4-F-phenyl)-CO}-GVGVP-X1) | 30 mm | – | – | 27 mm | 33 mm | 29 mm | 32 mm | 4.40 | 4.41 | 34 mm | 30 mm | 14.5 mg/L (≈ 18.9 µM) | 10.5 µg | 14.5 mg/L (≈ 18.9 µM) | 12.8 mg/L (≈ 16.6 µM) | 4.11 | 13.2 mg/L (≈ 17.3 µM) | 13.5 mg/L (≈ 17.6 µM) | 11.8 mg/L (≈ 15.3 µM) | 11.2 mg/L (≈ 14.7 µM)
CC(C)[C@H](NC(=O)CNC(=O)[C@H](Cc1ccccc1)NC(=O)CNC(=S)Nc1ccccc1F)C(=O)N1CCC[C@H]1C(=O)N1CCN(c2nsc3ccccc23)CC1 ({Thiocarbamoyl(N-2-FPh)}-GFGVP-X1) | 32 mm | – | – | 31 mm | 31 mm | 31 mm | 30 mm | 4.32 | 4.42 | 28 mm | 31 mm | 13 mg/L (≈ 15.7 µM) | 11 µg | 13 mg/L (≈ 15.7 µM) | 11 mg/L (≈ 13.3 µM) | 3.99 | 11.2 mg/L (≈ 13.6 µM) | 9.25 mg/L (≈ 11.1 µM) | 12.8 mg/L (≈ 15.4 µM) | 10.8 mg/L (≈ 13 µM)
CC(C)[C@H](NC(=O)CNC(=S)Nc1ccccc1F)C(=O)NCC(=O)N[C@H](C(=O)N1CCC[C@H]1C(=O)N1CCN(c2nsc3ccccc23)CC1)C(C)C ({Thiocarbamoyl(N-2-FPh)}-GVGVP-X1) | 27 mm | – | – | 24 mm | 30 mm | 27 mm | 29 mm | 4.30 | 4.40 | 31 mm | 30 mm | 16.5 mg/L (≈ 21.1 µM) | – | 15.2 mg/L (≈ 19.5 µM) | 14.2 mg/L (≈ 18.2 µM) | 4.04 | 15.5 mg/L (≈ 19.8 µM) | 13 mg/L (≈ 16.6 µM) | 15.2 mg/L (≈ 19.5 µM) | 16 mg/L (≈ 20.5 µM)
CN[C@@H]1[C@H](O[C@H]2[C@H](O[C@H]3[C@H](O)[C@@H](O)[C@H](N=C(N)N)[C@@H](O)[C@@H]3N=C(N)N)O[C@@H](C)[C@]2(O)C=O)O[C@@H](CO)[C@H](O)[C@H]1O [STREPTOMYCIN] | 14 mm | – | – | 11 mm | – | 13 mm | – | – | – | – | – | – | 18 µg | – | 22 mg/L (≈ 37.8 µM) | – | 21 mg/L (≈ 36.1 µM) | – | – | 20 mg/L (≈ 34.4 µM)
